B1: tRNA (parent)
chain: GUUCCGUUGGCGUAAUGGUAACGCGUCUCCCUCCUAAGGAGAAGACUGCGGGUUCGAGUCCCGUACGGAACG

Variants of: B1
Experiment: yeast fitness, log relative to wild type (ln ratio); higher = fitter; tRNA-Arg(CCU), competitive growth, 37 C, 1 M NaCl
In short: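 Genotype fitness is expressed as the natural log of its generations over those of the wild type. Each pool of the tRNA-Arg(CCU) variant library, carried on a HIS3 centromeric plasmid in BY4742 lacking the chromosomal gene, came from one of two independent transformations and grew 4 generations in SC-HIS at 30 °C before ~6.5 generations (~26.5 h) in SC-HIS 1M NaCl at 37 °C. Generation numbers used OD-scaled log2 output/input frequencies from 125 bp paired-end Illumina sequencing, combined across replicates by inverse-variance weighting.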

Compared with AGUCCUUUGGCGUAAUGGUAACGCGUUUCCCUCCUAAGGAGACGAUUGCGGGUUCGAGUCCCGUAUGGAAUG [G1A U2G G6U C27U A43C C46U C66U C71U], GGUCCAUUGGCGUAAUGGUAACGCGUUUCCCUCCUAAGGAGACGAUUGCGGGUUCGAGUCCCGUAUGGAAUG [U2G G6A C27U A43C C46U C66U C71U] is higher in “yeast fitness (ln)” value: -0.526 for the first, -0.282 for the second.

Going from GGUCCAUUGGCGUAAUGGUAACGCGUUUCCCUCCUAAGGAGACGAUUGCGGGUUCGAGUCCCGUACGGGUUG [U2G G6A C27U A43C C46U A69G A70U C71U] to AGUCCUUUGGCGUAAUGGUAACGCGUUUCCCUCCUAAGGAGACGACUGCGGGUUCGAGUCCCGUAAGGAACG [G1A U2G G6U C27U A43C C66A], the “yeast fitness (ln)” value rises from -0.384 to -0.171.

Compared with GUUCCUUUGGCGUAAUGGUAACGCGUCUCCCUCCUAAGGAGACGACUGCGGGUUCGAGUCCCGUAAGGAGCG [G6U A43C C66A A70G], GGUCCAUUGGCGUAAUGGUAACGCGUCUCCCUCCUAAGGAGAAGAUUGCGGGUUCGAGUCCCGUAUGGGGCG [U2G G6A C46U C66U A69G A70G] is lower in “yeast fitness (ln)” value: -0.0733 for the first, -0.442 for the second.

First: GUUCCUUUGGCGUAAUGGUAACGCGUCUCCCUCCUAAGGAGAAGACUGCGGGUUCGAGUCCCGUAUGGAUCG [G6U C66U A70U]
Second: AGUCCAUUGGCGUAAUGGUAACGCGUUUCCCUCCUAAGGAGACGAUUGCGGGUUCGAGUCCCGUAUGGAAUG [G1A U2G G6A C27U A43C C46U C66U C71U]
The “yeast fitness (ln)” value of the first is higher: -0.122 for the first, -0.29 for the second.

Going from AGUCCGUUGGCGUAAUGGUAACGCGUUUCCCUCCUAAGGAGAAGAUUGCGGGUUCGAGUCCCGUACGGAUUG [G1A U2G C27U C46U A70U C71U] to AUUCCGUUGGCGUAAUGGUAACGCGUCUCCCUCCUAAGGAGACGAUUGCGGGUUCGAGUCCCGUACGGGAUG [G1A A43C C46U A69G C71U], the “yeast fitness (ln)” value falls from -0.0144 to -0.0151.

First: AGUCCAUUGGCGUAAUGGUAACGCGUUUCCCUCCUAAGGAGACGACUGCGGGUUCGAGUCCCGUAUGGAACG [G1A U2G G6A C27U A43C C66U]
Second: ACUCCGUUGGCGUAAUGGUAACGCGUUUCCCUCCUAAGGAGAAGAUUGCGGGUUCGAGUCCCGUAAGGGGUG [G1A U2C C27U C46U C66A A69G A70G C71U]
The “yeast fitness (ln)” value of the first is lower: -0.348 for the first, -0.294 for the second.

First: AGUCCUUUGGCGUAAUGGUAACGCGUCUCCCUCCUAAGGAGACGACUGCGGGUUCGAGUCCCGUACGGAGCG [G1A U2G G6U A43C A70G]
Second: GCUCCUUUGGCGUAAUGGUAACGCGUCUCCCUCCUAAGGAGACGACUGCGGGUUCGAGUCCCGUAAGGGGCG [U2C G6U A43C C66A A69G A70G]
The “yeast fitness (ln)” value of the first is lower: -0.263 for the first, -0.029 for the second.

Going from AUUCCUUUGGCGUAAUGGUAACGCGUUUCCCUCCUAAGGAGAAGACUGCGGGUUCGAGUCCCGUAUGGGUUG [G1A G6U C27U C66U A69G A70U C71U] to GGUCCGUUGGCGUAAUGGUAACGCGUUUCCCUCCUAAGGAGACGAUUGCGGGUUCGAGUCCCGUAUGGGGCG [U2G C27U A43C C46U C66U A69G A70G], the “yeast fitness (ln)” value rises from -0.45 to -0.275.

Compared with AGUCCUUUGGCGUAAUGGUAACGCGUUUCCCUCCUAAGGAGAAGACUGCGGGUUCGAGUCCCGUAUGGGAUG [G1A U2G G6U C27U C66U A69G C71U], GCUCCGUUGGCGUAAUGGUAACGCGUUUCCCUCCUAAGGAGACGACUGCGGGUUCGAGUCCCGUAAGGAUUG [U2C C27U A43C C66A A70U C71U] is higher in “yeast fitness (ln)” value: -0.425 for the first, -0.319 for the second.

Going from GCUCCGUUGGCGUAAUGGUAACGCGUUUCCCUCCUAAGGAGACGAUUGCGGGUUCGAGUCCCGUAAGGGGCG [U2C C27U A43C C46U C66A A69G A70G] to GGUCCAUUGGCGUAAUGGUAACGCGUCUCCCUCCUAAGGAGAAGAUUGCGGGUUCGAGUCCCGUACGGAAUG [U2G G6A C46U C71U], the “yeast fitness (ln)” value falls from -0.0542 to -0.149.

First: AGUCCGUUGGCGUAAUGGUAACGCGUUUCCCUCCUAAGGAGAAGAUUGCGGGUUCGAGUCCCGUAAGGGUCG [G1A U2G C27U C46U C66A A69G A70U]
Second: GCUCCUUUGGCGUAAUGGUAACGCGUCUCCCUCCUAAGGAGAAGAUUGCGGGUUCGAGUCCCGUAAGGAUUG [U2C G6U C46U C66A A70U C71U]
The “yeast fitness (ln)” value of the first is lower: -0.191 for the first, -0.121 for the second.

Compared with AUUCCUUUGGCGUAAUGGUAACGCGUUUCCCUCCUAAGGAGAAGACUGCGGGUUCGAGUCCCGUAUGGAGCG [G1A G6U C27U C66U A70G], GCUCCAUUGGCGUAAUGGUAACGCGUCUCCCUCCUAAGGAGACGAUUGCGGGUUCGAGUCCCGUACGGAUUG [U2C G6A A43C C46U A70U C71U] is higher in “yeast fitness (ln)” value: -0.391 for the first, -0.09 for the second.

Going from GUUCCGUUGGCGUAAUGGUAACGCGUCUCCCUCCUAAGGAGAAGACUGCGGGUUCGAGUCCCGUACGGAUCG [A70U] to GCUCCUUUGGCGUAAUGGUAACGCGUCUCCCUCCUAAGGAGACGAUUGCGGGUUCGAGUCCCGUAUGGGGUG [U2C G6U A43C C46U C66U A69G A70G C71U], the “yeast fitness (ln)” value falls from 0.00232 to -0.169.

Compared with GCUCCGUUGGCGUAAUGGUAACGCGUCUCCCUCCUAAGGAGACGAUUGCGGGUUCGAGUCCCGUACGGGUCG [U2C A43C C46U A69G A70U], AGUCCUUUGGCGUAAUGGUAACGCGUCUCCCUCCUAAGGAGAAGACUGCGGGUUCGAGUCCCGUAUGGGGUG [G1A U2G G6U C66U A69G A70G C71U] is lower in “yeast fitness (ln)” value: -0.144 for the first, -0.529 for the second.

Compared with GCUCCGUUGGCGUAAUGGUAACGCGUUUCCCUCCUAAGGAGACGAUUGCGGGUUCGAGUCCCGUACGGGACG [U2C C27U A43C C46U A69G], GGUCCGUUGGCGUAAUGGUAACGCGUCUCCCUCCUAAGGAGAAGAUUGCGGGUUCGAGUCCCGUAUGGGUUG [U2G C46U C66U A69G A70U C71U] is lower in “yeast fitness (ln)” value: -0.0409 for the first, -0.349 for the second.

Compared with AGUCCUUUGGCGUAAUGGUAACGCGUUUCCCUCCUAAGGAGAAGACUGCGGGUUCGAGUCCCGUAUGGAGCG [G1A U2G G6U C27U C66U A70G], GUUCCGUUGGCGUAAUGGUAACGCGUCUCCCUCCUAAGGAGACGAUUGCGGGUUCGAGUCCCGUACGGAUCG [A43C C46U A70U] is higher in “yeast fitness (ln)” value: -0.357 for the first, -0.00645 for the second.

First: GCUCCAUUGGCGUAAUGGUAACGCGUUUCCCUCCUAAGGAGACGACUGCGGGUUCGAGUCCCGUACGGAGCG [U2C G6A C27U A43C A70G]
Second: GGUCCGUUGGCGUAAUGGUAACGCGUUUCCCUCCUAAGGAGACGACUGCGGGUUCGAGUCCCGUAAGGAUCG [U2G C27U A43C C66A A70U]
The “yeast fitness (ln)” value of the first is lower: -0.153 for the first, -0.0548 for the second.

Compared with GUUCCGUUGGCGUAAUGGUAACGCGUCUCCCUCCUAAGGAGAAGAUUGCGGGUUCGAGUCCCGUACGGGGUG [C46U A69G A70G C71U], AUUCCGUUGGCGUAAUGGUAACGCGUCUCCCUCCUAAGGAGAAGACUGCGGGUUCGAGUCCCGUACGGGGCG [G1A A69G A70G] is higher in “yeast fitness (ln)” value: -0.237 for the first, -0.137 for the second.

First: AUUCCUUUGGCGUAAUGGUAACGCGUCUCCCUCCUAAGGAGACGACUGCGGGUUCGAGUCCCGUAAGGGGUG [G1A G6U A43C C66A A69G A70G C71U]
Second: GUUCCUUUGGCGUAAUGGUAACGCGUUUCCCUCCUAAGGAGACGACUGCGGGUUCGAGUCCCGUAAGGAAUG [G6U C27U A43C C66A C71U]
The “yeast fitness (ln)” value of the first is higher: -0.348 for the first, -0.425 for the second.

Source: the RNAGym collection of RNA variant scans (doi:10.1038/s41586-018-0170-7)
